Test results taken from ChEMBL document CHEMBL1629574, “Novel chimeric beta-lactamase CTX-M-64, a hybrid of CTX-M-15-like and CTX-M-14 beta-lactamases, found in a Shigella sonnei strain resistant to various oxyimino-cephalosporins, including ceftazidime” (Antimicrob Agents Chemother, 2009).
Converted amounts (≈) assume the structure as drawn.

What was measured:
Escherichia coli [1] = test: Antimicrobial activity against Escherichia coli XL-1 Blue harboring plasmid CL1920 by broth microdilution method; type: functional
Shigella sonnei [2] = test: Antimicrobial activity against Shigella sonnei UIH-1 expressing beta-lactamase CTX-M-64 by broth microdilution method; type: functional
Method in brief: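 MICs determined by CLSI broth microdilution on an automated panel system. […] Susceptibility categories assigned by CLSI criteria.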

Escherichia coli [3] = test: Antimicrobial activity against rifampicin-resistant Escherichia coli X1037 transconjugant by broth microdilution method; type: functional
Escherichia coli [4] = test: Antimicrobial activity against rifampicin-resistant Escherichia coli X1037 by broth microdilution method; type: functional
Escherichia coli [5] = test: Antimicrobial activity against Escherichia coli XL-1 Blue transconjugant harboring beta-lactamase CTX-M-64 by broth microdilution method; type: functional
Shigella sonnei [6] = test: Activity at Shigella sonnei UIH-1 beta-lactamase CTX-M-64 by spectrophotometry
Method in brief: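 Recombinant enzyme from E. coli BL21(DE3)pLysS/pET29a, purified by cation exchange and gel filtration. Assays at 37°C in 50 mM phosphate pH 7.0, six substrate concentrations, UV-vis readout. Km and kcat from Michaelis-Menten fits of initial rates.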

Shigella sonnei [7] = conditions: UIH-1
Escherichia coli [8] = test: Antimicrobial activity against Escherichia coli XL-1 Blue harboring plasmid CL1920 by broth microdilution method in presence of 4 ug/ml beta-lactamase inhibitor clavulanic acid; type: functional
Shigella sonnei [9] = test: Antimicrobial activity against Shigella sonnei UIH-1 expressing beta-lactamase CTX-M-64 by broth microdilution method in presence of 4 ug/ml beta-lactamase inhibitor clavulanic acid; type: functional
Escherichia coli [10] = test: Antimicrobial activity against rifampicin-resistant Escherichia coli X1037 transconjugant by broth microdilution method in presence of 4 ug/ml beta-lactamase inhibitor clavulanic acid; type: functional
Escherichia coli [11] = test: Antimicrobial activity against Escherichia coli XL-1 Blue transconjugant harboring beta-lactamase CTX-M-64 by broth microdilution method in presence of 4 ug/ml beta-lactamase inhibitor clavulanic acid; type: functional
Escherichia coli [12] = test: Antimicrobial activity against rifampicin-resistant Escherichia coli X1037 by broth microdilution method in presence of 4 ug/ml beta-lactamase inhibitor clavulanic acid; type: functional
Escherichia coli [13] = test: Antimicrobial activity against rifampicin-resistant Escherichia coli X1037 by disk diffusion method; type: functional
Method in brief: (§1)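 Non-β-lactam agents were tested by CLSI disk diffusion. Susceptibility categories were assigned by CLSI criteria.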

Escherichia coli [14] = test: Antimicrobial activity against Escherichia coli XL-1 Blue transconjugant harboring beta-lactamase CTX-M-64 by disk diffusion method; type: functional; method in brief: as §1
Escherichia coli [15] = test: Antimicrobial activity against rifampicin-resistant Escherichia coli X1037 transconjugant by disk diffusion method; type: functional; method in brief: as §1
Escherichia coli [16] = test: Antimicrobial activity against Escherichia coli XL-1 Blue harboring plasmid CL1920 by disk diffusion method; type: functional
Shigella sonnei [17] = test: Antimicrobial activity against Shigella sonnei UIH-1 expressing beta-lactamase CTX-M-64 by disk diffusion method; type: functional
Method in brief: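 Non-β-lactam susceptibility determined by CLSI disk diffusion on the clinical isolate. Categories assigned by CLSI criteria.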

Escherichia coli [18] = test: Antimicrobial activity against Escherichia coli XL-1 Blue harboring plasmid CL1920 by broth microdilution method in presence of beta-lactamase inhibitor clavulanic acid
Shigella sonnei [19] = test: Antimicrobial activity against Shigella sonnei UIH-1 expressing beta-lactamase CTX-M-64 by broth microdilution method in presence of beta-lactamase inhibitor clavulanic acid
Escherichia coli [20] = test: Antimicrobial activity against rifampicin-resistant Escherichia coli X1037 by broth microdilution method in presence of beta-lactamase inhibitor clavulanic acid
Escherichia coli [21] = test: Antimicrobial activity against rifampicin-resistant Escherichia coli X1037 transconjugant by broth microdilution method in presence of beta-lactamase inhibitor clavulanic acid
[22] = Inhibition of Shigella sonnei UIH-1 beta-lactamase CTX-M-64 by spectrophotometry in presence of 100 uM nitrocefin
Method in brief: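 Recombinant CTX-M-64 was expressed from pET29a in E. coli BL21(DE3)pLysS (0.5 mM IPTG, 3 h, 37°C). It was purified by SP cation exchange (MES pH 6.0, NaCl gradient) then gel filtration. Enzyme was preincubated 5 min at 37°C with varied clavulanic acid before adding 100 μM nitrocefin. Hydrolysis was read at 485 nm in 50 mM phosphate pH 7.0, 37°C. IC50 is the inhibitor level halving the rate.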

Shigella sonnei [23] = test: Antimicrobial activity against Shigella sonnei UIH-1 expressing beta-lactamase CTX-M-64 by disk diffusion method in presence of beta-lactamase inhibitor Sulbactam; type: functional
Escherichia coli [24] = test: Antimicrobial activity against Escherichia coli XL-1 Blue harboring beta-lactamase CTx-M-64transconjugant by disk diffusion method in presence of beta-lactamase inhibitor Sulbactam; type: functional
[25] = Shigella sonnei, UIH-1, read-out: MIC
[26] = Escherichia coli, XL-1 Blue, read-out: MIC

Compound	MIC (Escherichia coli [1])	MIC (Shigella sonnei [2]; [25])	MIC (Escherichia coli [3])	MIC (Escherichia coli [4])	MIC (Escherichia coli [5]; [26])	further results
COCC1=C(C(=O)O)N2C(=O)[C@@H](NC(=O)/C(=N\OC)c3csc(N)n3)[C@H]2SC1 [CEFPODOXIME]	≤ 0.5 µg/mL	> 64 µg/mL	> 64 µg/mL	≤ 0.5 µg/mL	> 64 µg/mL	–
CO/N=C(\C(=O)N[C@@H]1C(=O)N2C(C(=O)O)=C(COC(C)=O)CS[C@H]12)c1csc(N)n1 [CEFOTAXIME]	≤ 0.25 µg/mL	1020 µg/mL (≈ 2250 µM)	2050 µg/mL (≈ 4500 µM)	≤ 0.25 µg/mL	–	Km (Shigella sonnei [6]): 103 µM; kcat (Shigella sonnei [6]): 197 s⁻¹; kcat/Km (Shigella sonnei [7]): 1.9 ×10⁶ /M/s; MIC (Escherichia coli [8]): ≤ 0.12 µg/mL; MIC (Shigella sonnei [9]): ≤ 0.12 µg/mL; MIC (Escherichia coli [10]): ≤ 0.12 µg/mL; MIC (Escherichia coli [11]): ≤ 0.12 µg/mL; MIC (Escherichia coli [12]): ≤ 0.12 µg/mL; MIC (Escherichia coli [5]): >2048 µg/mL
CO/N=C(\C(=O)N[C@@H]1C(=O)N2C(C(=O)[O-])=C(C[N+]3(C)CCCC3)CS[C@H]12)c1csc(N)n1	–	> 32 µg/mL	> 32 µg/mL	–	> 32 µg/mL	Km (Shigella sonnei [6]): 505 µM; kcat (Shigella sonnei [6]): 67.7 s⁻¹; kcat/Km (Shigella sonnei [7]): 1.3 ×10⁵ /M/s
CN(C)CCn1nnnc1SCC1=C(C(=O)O)N2C(=O)[C@@H](NC(=O)Cc3csc(N)n3)[C@H]2SC1 [CEFOTIAM]	–	–	–	–	–	MIC (Escherichia coli [13]): ≤ 8 µg/mL; MIC (Escherichia coli [14]): > 16 µg/mL; MIC (Escherichia coli [15]): > 16 µg/mL; MIC (Escherichia coli [16]): ≤ 8 µg/mL; MIC (Shigella sonnei [17]): > 16 µg/mL
CO/N=C(\C(=O)N[C@@H]1C(=O)N2C(C(=O)[O-])=C(C[n+]3cccc4c3CCC4)CS[C@H]12)c1csc(N)n1 [CEFPIROME]	≤ 1 µg/mL	> 16 µg/mL	> 16 µg/mL	≤ 1 µg/mL	> 16 µg/mL	–
Cc1nnc(SCC2=C(C(=O)O)N3C(=O)[C@@H](NC(=O)Cn4cnnn4)[C@H]3SC2)s1 [CEFAZOLIN]	–	–	–	–	–	MIC (Escherichia coli [14]): > 16 µg/mL; MIC (Escherichia coli [15]): > 16 µg/mL; MIC (Shigella sonnei [17]): > 16 µg/mL
CO[C@@]1(NC(=O)C2SC(=C(C(N)=O)C(=O)O)S2)C(=O)N2C(C(=O)O)=C(CSc3nnnn3C)CS[C@@H]21 (stereo not given in full) [CEFOTETAN]	≤ 0.5 µg/mL	≤ 0.5 µg/mL	≤ 0.5 µg/mL	≤ 0.5 µg/mL	8 µg/mL (≈ 13.9 µM)	–
CC(=O)OCC1=C(C(=O)O)N2C(=O)[C@@H](NC(=O)Cc3cccs3)[C@H]2SC1	–	–	–	–	–	Km (Shigella sonnei [6]): 37.9 µM; kcat (Shigella sonnei [6]): 185 s⁻¹; kcat/Km (Shigella sonnei [7]): 4.9 ×10⁶ /M/s
CC1(C)S[C@@H]2[C@H](NC(=O)[C@H](N)c3ccc(O)cc3)C(=O)N2[C@H]1C(=O)O [AMOXICILLIN]	2 µg/mL (≈ 5.47 µM)	2 µg/mL (≈ 5.47 µM)	2 µg/mL (≈ 5.47 µM)	≤ 1 µg/mL	8 µg/mL (≈ 21.9 µM)	MIC (Escherichia coli [18]): 2 µg/mL; MIC (Shigella sonnei [19]): 2 µg/mL; MIC (Escherichia coli [11]): 8 µg/mL; MIC (Escherichia coli [20]): ≤ 1 µg/mL; MIC (Escherichia coli [21]): 2 µg/mL
CO/N=C(\C(=O)N[C@@H]1C(=O)N2C(C(=O)[O-])=C(C[n+]3ccn4ncccc43)CS[C@H]12)c1nsc(N)n1 [CEFOZOPRAN]	≤ 1 µg/mL	> 16 µg/mL	> 16 µg/mL	≤ 1 µg/mL	> 16 µg/mL	–
CC(C)(O/N=C(\C(=O)N[C@@H]1C(=O)N2C(C(=O)[O-])=C(C[n+]3ccccc3)CS[C@H]12)c1csc(N)n1)C(=O)O [CEFTAZIDIME]	≤ 0.25 µg/mL	32 µg/mL (≈ 58.5 µM)	64 µg/mL (≈ 117 µM)	≤ 0.25 µg/mL	2050 µg/mL (≈ 3750 µM)	Ki [22]: > 10000 µM; MIC (Escherichia coli [8]): ≤ 0.12 µg/mL; MIC (Shigella sonnei [9]): ≤ 0.12 µg/mL; MIC (Escherichia coli [10]): ≤ 0.12 µg/mL; MIC (Escherichia coli [11]): ≤ 0.5 µg/mL; MIC (Escherichia coli [12]): ≤ 0.12 µg/mL
N[C@@H](C(=O)N[C@@H]1C(=O)N2C(C(=O)O)=C(Cl)CS[C@H]12)c1ccccc1 [CEFACLOR ANHYDROUS]	≤ 2 µg/mL	> 16 µg/mL	> 16 µg/mL	≤ 2 µg/mL	> 16 µg/mL	–
CCN1CCN(C(=O)N[C@@H](C(=O)N[C@@H]2C(=O)N3C(C(=O)O)=C(CSc4nnnn4C)CS[C@H]23)c2ccc(O)cc2)C(=O)C1=O [CEFOPERAZONE]	–	–	–	–	–	MIC (Escherichia coli [14]): > 32 µg/mL; MIC (Shigella sonnei [23]): 8 µg/mL; MIC (Escherichia coli [24]): > 32 µg/mL; MIC (Shigella sonnei [17]): 8 µg/mL (≈ 12.4 µM)
CO[C@@]1(NC(=O)CSC(F)F)C(=O)N2C(C(=O)O)=C(CSc3nnnn3CCO)CO[C@@H]21 [FLOMOXEF]	–	–	–	–	–	MIC (Escherichia coli [13]): ≤ 1 µg/mL; MIC (Escherichia coli [14]): ≤ 1 µg/mL; MIC (Escherichia coli [15]): ≤ 1 µg/mL; MIC (Escherichia coli [16]): ≤ 1 µg/mL; MIC (Shigella sonnei [17]): ≤ 1 µg/mL
CC1(C)S[C@@H]2[C@H](NC(=O)[C@H](N)c3ccccc3)C(=O)N2[C@H]1C(=O)O [AMPICILLIN]	≤ 2 µg/mL	> 16 µg/mL	> 16 µg/mL	≤ 2 µg/mL	> 16 µg/mL	Km (Shigella sonnei [6]): 19.5 µM; kcat (Shigella sonnei [6]): 36.9 s⁻¹; kcat/Km (Shigella sonnei [7]): 1.9 ×10⁶ /M/s
C[C@H]1[C@H](NC(=O)/C(=N\OC(C)(C)C(=O)O)c2csc(N)n2)C(=O)N1S(=O)(=O)O [AZTREONAM]	–	32 µg/mL (≈ 73.5 µM)	64 µg/mL (≈ 147 µM)	–	1020 µg/mL (≈ 2350 µM)	–
O=C(Cc1cccs1)N[C@@H]1C(=O)N2C(C(=O)O)=C(/C=C/c3ccc([N+](=O)[O-])cc3[N+](=O)[O-])CS[C@H]12	–	–	–	–	–	Km (Shigella sonnei [6]): 14.8 µM; kcat (Shigella sonnei [6]): 252 s⁻¹; kcat/Km (Shigella sonnei [7]): 1.7 ×10⁷ /M/s
C[C@@H](O)[C@H]1C(=O)N2C(C(=O)O)=C(SCCNC=N)C[C@H]12 [IMIPENEM ANHYDROUS]	≤ 0.5 µg/mL	≤ 0.5 µg/mL	≤ 0.5 µg/mL	≤ 0.5 µg/mL	≤ 0.5 µg/mL	–
CCN1CCN(C(=O)N[C@@H](C(=O)N[C@@H]2C(=O)N3[C@@H]2SC(C)(C)[C@@H]3C(=O)O)c2ccccc2)C(=O)C1=O [PIPERACILLIN]	≤ 8 µg/mL	> 64 µg/mL	> 64 µg/mL	≤ 8 µg/mL	> 64 µg/mL	–
CO[C@@]1(NC(=O)Cc2cccs2)C(=O)N2C(C(=O)O)=C(COC(N)=O)CS[C@@H]21 [CEFOXITIN]	4 µg/mL (≈ 9.36 µM)	≤ 2 µg/mL	≤ 2 µg/mL	≤ 2 µg/mL	8 µg/mL (≈ 18.7 µM)	–
CO[C@@]1(NC(=O)CSCC#N)C(=O)N2C(C(=O)O)=C(CSc3nnnn3C)CS[C@@H]21 [CEFMETAZOLE]	1 µg/mL (≈ 2.12 µM)	–	1 µg/mL (≈ 2.12 µM)	≤ 0.5 µg/mL	1 µg/mL (≈ 2.12 µM)	MIC (Shigella sonnei [2]): <=0.5 ug ml-1
CO/N=C(\C(=O)N[C@@H]1C(=O)N2C(C(=O)O)=C(CSc3nc(=O)c(O)nn3C)CS[C@H]12)c1csc(N)n1 [CEFTRIAXONE]	≤ 0.25 µg/mL	1020 µg/mL (≈ 1850 µM)	2050 µg/mL (≈ 3690 µM)	≤ 0.25 µg/mL	2050 µg/mL (≈ 3690 µM)	–
O=C(O)[C@H]1/C(=C/CO)O[C@@H]2CC(=O)N21 [CLAVULANIC ACID]	–	–	–	–	–	IC50 [22]: 0.01 µM
C[C@@H](O)[C@H]1C(=O)N2C(C(=O)O)=C(S[C@@H]3CN[C@H](C(=O)N(C)C)C3)[C@H](C)[C@H]12 [MEROPENEM]	≤ 0.5 µg/mL	≤ 0.5 µg/mL	≤ 0.5 µg/mL	≤ 0.5 µg/mL	≤ 0.5 µg/mL	–
